Screening data deposited in PubChem by several laboratories.
Only a selection was taken, and hits are over-represented in it overall.
ABCB1 block – inhibitors of human ABCB1 transporter, ABCG2 counter-screen; hit rate 0.067% among 190,000; P08183; AID 1326; CCRF-Adr cells, JC-1 efflux, flow cytometry; inhibition, % at 6.6 µM; in the data active = inhibition above about 40%;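 also: higher value means more JC-1 retained so stronger ABCB1 efflux block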
Avidin fluor – avidin bead compound fluorescence profile | Avidin beads, compound fluorescence 488/530 nm, flow cytometry; active compounds read high | fluorescence (KMESF) at 10 µM | hit rate 0.38% among 220,000 | AID 1775; in the data active = fluorescence above about 47
PKD1 inh – PKD1 (human) kinase inhibition. Q15139. PKD1 kinase fluorescence polarization assay. inhibition, % (test concentration not listed). hit rate 0.056% among 200,000
ABCG2 block – blocks JC-1 efflux by human ABCG2 transporter. hit rate 0.1% among 190,000. IgMXP3 cells, flow cytometry. Q9UNQ0. inhibition, % at 6.6 µM;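 active = inhibition above 80%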
Target sequence (Q9UNQ0 whole entry, looked up): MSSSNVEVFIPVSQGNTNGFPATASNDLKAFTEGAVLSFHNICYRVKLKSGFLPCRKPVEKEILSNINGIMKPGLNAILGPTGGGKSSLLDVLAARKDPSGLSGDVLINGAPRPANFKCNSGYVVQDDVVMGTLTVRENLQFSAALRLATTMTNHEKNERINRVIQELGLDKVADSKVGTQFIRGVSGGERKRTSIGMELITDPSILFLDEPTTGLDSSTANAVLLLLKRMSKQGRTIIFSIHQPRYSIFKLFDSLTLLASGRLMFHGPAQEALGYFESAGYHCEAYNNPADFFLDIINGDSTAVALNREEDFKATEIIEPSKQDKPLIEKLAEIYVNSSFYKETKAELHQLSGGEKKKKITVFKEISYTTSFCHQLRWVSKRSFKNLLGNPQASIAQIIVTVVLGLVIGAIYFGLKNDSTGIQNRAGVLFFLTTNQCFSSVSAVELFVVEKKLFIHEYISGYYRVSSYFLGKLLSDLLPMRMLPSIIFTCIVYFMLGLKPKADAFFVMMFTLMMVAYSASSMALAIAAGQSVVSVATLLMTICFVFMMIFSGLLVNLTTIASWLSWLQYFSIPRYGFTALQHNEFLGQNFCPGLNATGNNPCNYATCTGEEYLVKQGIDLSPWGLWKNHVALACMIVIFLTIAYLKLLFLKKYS
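material = IgMXP3 (ABCG2) plus far-red-tagged CCRF-Adr (ABCB1) cells | amount = 3 million cells/mL, equal mix of both lines | also added = JC-1 transporter substrate | dosing = one concentration, 6.6 µM final | schedule = 10 min at 25 °C | measured by = flow cytometric JC-1 green MFI at 530 nm | read-out basis = percent efflux inhibition, scaled nicardipine 100% to DMSO 0%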
GSH bead fluor – compound fluoresces at 488/530 nm on GSH beads. GSH beads flow cytometry, compound fluorescence 488/530 nm; active compounds read high. fluorescence (KMESF) at 10 µM. hit rate 0.25% among 190,000; in the data active = fluorescence above about 89;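 also: glutathione beads carrying GST-tagged Bcl family fusion proteins plus one bare bead set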
Lmaj promast – reduces viability of Leishmania major promastigotes | hit rate 9% among 200,000 | inhibition, % at 10 µM | resazurin fluorescence viability;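 also: promastigotes grown with compound for 44 hours at 28 °C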
L major 1uM – inhibitors of Leishmania major promastigote growth, repeat at 1 uM. hit rate 13% among 1,100. L. major promastigote growth, resazurin fluorescence, 48 h. inhibition, % at 1 µM. shares compounds with Lmaj promast. AID 1258;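 active = inhibition above about 50% in both repeat tests, limit read from the data; inconclusive = one repeat under the set limit, the other over it; inactive = both repeats under the set limit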
Numbers stand for hits; - = inactive; ? = inconclusive; . = no result given. Rule as the data show it, unless noted: active = inhibition above about 50%; inactive = the rest.

SMILES	ABCB1 block	Avidin fluor	PKD1 inh	ABCG2 block	GSH bead fluor	Lmaj promast	L major 1uM
COc1ccc(CNC(=O)CSCc2ccccc2Cl)cc1	-	-	-	-	-	-	.
CC(C)CC1NC(=S)N(Cc2ccccc2)C1=O (stereo not given)	-	-	-	-	-	-	.
COc1ccccc1Oc1cc(C#N)c(C#N)cc1-n1nnc2ccccc21	-	-	-	-	-	98	-
N#CC1=C(N)C(C#N)(C#N)C(c2cccnc2)C2CCCC=C12 (stereo not given)	-	-	-	-	-	-	.
CCOc1ccc(/C=C2/SC(=S)N(C(C(=O)O)c3ccccc3)C2=O)cc1OCC (stereo not given)	-	-	-	-	-	-	.
CNCCCC12CCC(c3ccccc31)c1ccccc12	-	-	-	-	-	97	-
c1ccc(N2CCN(c3ccccc3)C2c2cccs2)cc1	-	-	-	-	-	94	-
Cc1ccc(NC(=O)Cc2ccc3c(c2)OCCO3)cc1S(=O)(=O)N1CCCCC1	.	-	.	.	.	.	.
CC(C)(C)c1ccc(OCCNC(=O)c2ncn[nH]2)cc1	-	-	-	-	-	70	-
OC1(c2ccccc2Cl)NN=C2CCCCCN21 (stereo not given)	-	-	-	-	-	-	.
CCN(CC)CCN(C)C1CCC(c2ccccc2)CC1 (stereo not given)	-	-	-	-	-	94	76
CSc1ccc(C(=O)/C=C/c2ccc(N)cc2)cc1	-	-	-	-	-	-	.
C=CCc1c(C)nc(SC)nc1Nc1ccc(C)cc1	.	-	-	.	-	97	-
Cc1c([N+](=O)[O-])nnn1-c1cc(Cl)cc(Cl)c1	-	-	-	-	-	50	-
CCOC(=O)/C(=C/c1ccccc1)NC(=O)c1ccco1	-	-	-	-	-	-	.
O=c1[nH]c(=S)[nH]cc1Oc1ccc(Cl)cc1Cl	.	-	.	.	.	.	.
O=c1oc2ccccc2nc1/C=C(O)/C=C\c1ccccc1	-	-	-	-	-	99	-
Cc1cccc(-c2cc3c(N=O)c4ccccc4c-3n[nH]2)c1	-	-	-	-	-	64	53
CC(=O)Nc1ccc(S(=O)(=O)N(C)c2ccccc2)cc1	-	-	-	-	-	-	.
C#CCOCCOCCOCCNc1nc(N2CCN(C(=O)[C@H](CCCCN)n3cc(C(N)CO)nn3)CC2)nc(N2CCN(C(=O)[C@H](CCC(=O)O)n3cc(C(N)[C@H](C)CC)nn3)CC2)n1 (stereo not given in full)	-	-	-	-	-	-	.
COc1ccc(C2(CNC(=O)c3cccs3)CCOCC2)cc1	-	-	-	-	-	-	.
Cc1nc(NC(=O)C23CC4CC(CC(C4)C2)C3)sc1Cc1ccc2c(c1)OCO2	-	-	-	-	-	-	.
c1ccc2c(c1)OC(CCCN1CCCCC1)c1ccccc1S2 (stereo not given)	-	-	-	-	-	99.9	94.8
COC(=O)Cc1c[nH]c2cccc(OCC(O)CN(Cc3ccccc3)C(C)C)c12 (stereo not given)	-	-	-	-	-	98	-
C[C@H]1CC[C@H]2C(=O)N3[C@H](c4ccccc4Br)[C@@H](C)CC[C@H]3C(=O)N2[C@@H]1c1ccccc1Br	-	-	-	-	-	100.0	-
SMILES	ABCB1 block	Avidin fluor	PKD1 inh	ABCG2 block	GSH bead fluor	Lmaj promast	L major 1uM
O=C(Nc1ccc(N2CCCC2)cc1)c1ccc(Br)o1	-	-	-	-	-	-	.
CCOC(=O)c1nnn(-c2nonc2N)c1COc1c(C=O)cccc1OC	-	-	-	-	-	98.0	-
CCc1ccc2[nH]c(=O)c(CN(CCCN3CCOCC3)C(=O)Nc3ccc(Cl)cc3)cc2c1	-	-	-	-	-	79	-
O=[N+]([O-])c1cc(-c2nnc(C34CC5CC(CC(C5)C3)C4)o2)cc([N+](=O)[O-])c1	-	-	-	-	-	100	96
Cc1c(C(=O)Nc2ccncc2)sc2nc(-c3ccc(F)cc3)cn12	-	-	-	-	-	99	-
Cn1cccc1Cc1nnc(SCC(=O)Nc2ccc(F)cc2)n1CCc1ccccc1	-	-	-	-	-	56	-
Cc1ccc(S(=O)(=O)c2ccc(Oc3cccc(C)c3)cc2)cc1	-	-	-	-	-	74	85
CC(=O)OC(C(=O)Nc1ccccc1C)C(OC(C)=O)C(OC(C)=O)C(OC(C)=O)C(=O)Nc1ccccc1C (stereo not given)	.	.	-	.	.	-	.
Cc1ccccc1NC1=C/C(=N\S(=O)(=O)c2cccs2)c2ccccc2C1=O	-	-	-	-	-	100	97
COc1cccc(CNC(=O)CCl)c1	-	-	-	-	-	-	.
COc1ccc(-[n+]2c(C)cc(/C=C3\Sc4ccccc4N3C)cc2C)cc1	-	-	-	-	-	101	101
CSCCC1NC2(C(=O)Nc3c(C)cc(Cl)cc32)[C@@H]2C(=O)N(C3CCCC3)C(=O)[C@H]12 (stereo not given in full)	-	-	-	-	-	-	.
COc1ccc(S(=O)(=O)NCC2CCCN(Cc3ccc(C)o3)C2)cc1 (stereo not given)	-	-	-	-	-	-	.
Cc1nc2c(-c3ccc(Cl)cc3)c(C)[nH]n2c(=O)c1Cc1ccccc1	-	-	-	-	-	99	-
CSc1nc(C)c2c(c1C#N)CCCC2	-	-	-	-	-	62	-
Cc1[nH]c2c(Br)cccc2c1[C@H]1[C@@H](CC#N)C1(C)C	-	-	-	-	-	99	-
O=C(NCCC(c1ccccc1)c1ccccc1)c1ccc(Br)o1	-	-	-	-	-	59	-
Cn1c(SCCN2CCCCC2)nnc1-c1ccccc1Br	-	-	-	-	-	73	-
O=C(CCc1nnc(COc2ccccc2)o1)NCCc1cccs1	-	-	-	-	-	-	.
Cc1noc(C)c1N=Nc1ccc(Br)cc1C(=O)O	-	-	-	-	-	-	.
O=C1NC(=S)N/C1=C\c1ccc(N2CCOCC2)cc1	-	-	-	-	-	-	.
O=S1(=O)N=C(Nc2ccc(O)c(CN3CCCCC3)c2)c2ccccc21	-	-	-	-	-	55.4	-
COc1ccc(CC(=O)OC(C)CN2CCCC2)cc1 (stereo not given)	-	-	-	-	-	100	-
Cc1cc(N2CCN(S(=O)(=O)c3ccc(Cl)cc3)CC2)c2ccccc2n1	-	-	-	-	-	-	.
Cc1[nH]c(=S)c(C#N)c(-c2ccco2)c1C(=O)N(C)C	-	-	-	-	-	-	.
O=c1c2c(nc3nc(NCc4cccc5ccccc45)[nH]n13)CCC2	-	-	-	-	-	-	.
C/C(N)=C(/C#N)C(=O)CSc1nnc(Nc2ccccc2)s1	-	-	-	-	-	54.4	-
Cc1nc(CCNS(=O)(=O)c2cccnc2)cs1	.	-	.	.	.	.	.
Cc1ccc(OCCCOc2cccc3cccnc23)cc1C	-	-	-	-	-	-	.
